Measurements published in ChEMBL document CHEMBL1133691 (J Med Chem, 2000).

Key:
[1] = Oral bioavailability; format: ADME, organism-based; settings: rat, in vivo
[2] = Plasma half life was observed after intravenous administration in rat; format: ADME, organism-based
How it was run: (§1)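 Male SD rats (233-264 g), 3 per group, given a 1 μmol/kg intravenous bolus into a tail vein in DMA:PEG400:citrate buffer (40:40:20), formulated at 2 μmol/mL. No anaesthesia. Tail-vein blood was sampled at 2, 10, 30, 60, 120, 240 and 360 min. Plasma was ethanol-precipitated and analysed by LC-MS/MS against spiked-plasma standard curves. Values are mean ± SD.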

[3] = Volume of distribution at steady state was observed after intravenous administration in rat; format: ADME, organism-based; settings: in vivo, read-out: Vss; how it was run: as §1
Rattus norvegicus [4] = experiment: Area under curve in male SD rats was observed after intravenous administration in rat; format: ADME, organism-based; settings: in vivo; how it was run: as §1
[5] = Time required to reach maximum concentration (Cmax) after oral administration in rat; format: ADME, organism-based; settings: in vivo
[6] = Plasma clearance was observed after intravenous administration in rat; format: ADME, organism-based; how it was run: as §1
Rattus norvegicus [7] = experiment: Mean peak plasma concentration was observed after intravenous administration in rat; format: ADME, organism-based; set-up: route intravenous; settings: in vivo; how it was run: as §1
Rattus norvegicus [8] = experiment: Mean peak plasma concentration was observed after oral administration in rat; format: ADME, organism-based; set-up: route oral; settings: in vivo
Rattus norvegicus [9] = experiment: Area under curve in male SD rats was observed after oral administration in rat; format: ADME, organism-based; settings: in vivo
Dihydrofolate reductase [10] = target: T1, Dihydrofolate reductase (Rattus norvegicus, UniProt Q920D2); experiment: Ability to inhibit recombinant rat liver dihydrofolate reductase.
T1 sequence (Q920D2 whole entry): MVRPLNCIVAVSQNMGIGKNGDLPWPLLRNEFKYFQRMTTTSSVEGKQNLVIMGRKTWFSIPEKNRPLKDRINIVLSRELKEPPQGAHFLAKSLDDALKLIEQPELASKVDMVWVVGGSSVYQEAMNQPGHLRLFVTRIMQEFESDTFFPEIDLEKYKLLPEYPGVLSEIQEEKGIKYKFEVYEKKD

Dihydrofolate reductase [11] = target: T2, Dihydrofolate reductase (Homo sapiens, UniProt P00374); experiment: Ability to inhibit recombinant human dihydrofolate reductase.
T2 sequence (P00374 whole entry): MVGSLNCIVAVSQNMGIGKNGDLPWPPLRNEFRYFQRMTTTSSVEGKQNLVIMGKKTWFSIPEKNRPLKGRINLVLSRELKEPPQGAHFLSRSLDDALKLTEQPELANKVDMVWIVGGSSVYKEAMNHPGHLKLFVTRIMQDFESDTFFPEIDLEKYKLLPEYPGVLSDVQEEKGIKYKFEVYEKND

[12] = time required to reach maximum concentration (Cmax) after oral administration in rat; format: ADME, organism-based; settings: in vivo
[13] = volume of distribution at steady state was observed after intravenous administration in rat; format: ADME, organism-based; settings: in vivo, read-out: Vss; how it was run: as §1
Rattus norvegicus [14] = experiment: mean peak plasma concentration was observed after intravenous administration in rat; format: ADME, organism-based; set-up: route intravenous; settings: in vivo; how it was run: as §1
Rattus norvegicus [15] = experiment: mean peak plasma concentration was observed after oral administration in rat; format: ADME, organism-based; set-up: route oral; settings: in vivo
[16] = plasma clearance was observed after intravenous administration in rat; format: ADME, organism-based; how it was run: as §1
[17] = plasma half life was observed after intravenous administration in rat; format: ADME, organism-based
How it was run: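 Male SD rats (233-264 g), three per route; 1 μmol/kg given as a tail-vein bolus in DMA:PEG400:citrate buffer (40:40:20) vehicle at 2 μmol/mL, no anaesthesia. Tail-vein blood sampled at 2, 10, 30, 60, 120, 240 and 360 min; plasma ethanol-precipitated and analysed by LC-MS/MS against spiked-plasma standard curves. Values are means ± SD, n = 3.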

bioavailability [1]	half-life [2]	Vd [3]	AUC inf (Rattus norvegicus [4])	Tmax [5]	clearance [6]	Cmax (Rattus norvegicus [7])	Cmax (Rattus norvegicus [8])	AUC (Rattus norvegicus [9])	IC50 (Dihydrofolate reductase [11])	Tmax [12]	Vd [13]	Cmax (Rattus norvegicus [14])	Cmax (Rattus norvegicus [15])	clearance [16]	half-life [17]	Compound	IC50 (Dihydrofolate reductase [10])
3.4%	60 min	0.42 L/kg	1.23 µM·h	40.2 min	15 mL/min/kg	9.17 µM	0.144 µM	0.384 µM·h	0.125 µM	–	–	–	–	–	–	Nc1nc(N)c2cc(COC(=O)c3ccc(C(=O)N[C@@H](CCC(=O)O)C(=O)O)cc3)ccc2n1	0.0193 µM
–	–	–	–	–	–	–	–	–	–	–	–	–	–	–	–	Nc1nc(N)c2nc(COC(=O)c3ccc(C(=O)N[C@@H](CCC(=O)O)C(=O)O)cc3)cnc2n1	0.12 µM
5.8%	–	–	1.56 µM·h	–	–	–	–	0.838 µM·h	–	40.2 min	0.36 L/kg	8.26 µM	0.266 µM	11 mL/min/kg	54 min	CN(Cc1cnc2nc(N)nc(N)c2n1)c1ccc(C(=O)N[C@@H](CCC(=O)O)C(=O)O)cc1 [METHOTREXATE]	–
